Like-named read-outs stand apart in the source and are kept apart here.
How the values were obtained:
[1] = system: P. aeruginosa ATCC 27853; experiment: MIC by broth dilution; assay type: cell-based; settings: Pseudomonas aeruginosa, ATCC27853
[2] = system: S. aureus HFH-30123 (MRSA); experiment: MIC by broth dilution; assay type: cell-based; settings: Staphylococcus aureus
[3] = system: Staphylococcus aureus 1094 (MRSA); experiment: MIC by broth dilution; assay type: cell-based
[4] = system: Enterobacter cloacae ATCC 13047; experiment: MIC by broth dilution; assay type: cell-based; settings: ATCC13047
[5] = system: Klebsiella pneumoniae NR-15410 (KPC); experiment: MIC by broth dilution; assay type: cell-based
[6] = Surface plasmon resonance binding to immobilized 3-Lipid II
Outline: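 SPR was run at 25°C on a Biacore T100. About 50 RU of farnesyl (3-isoprene) Lipid II was amine-coupled to a CM5 chip. Running buffer was 10 mM HEPES, 150 mM NaCl, 0.05% P20, pH 7.4 (±3 mM EDTA) with 10% DMSO. Screening injections were at 10 μM, with control-cell subtraction and 30 s regeneration in 50 mM NaOH. Kd came from binding isotherms, averaged over three assays.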

[7] = system: Enterococcus faecium EF1509 (VRE); experiment: MIC by broth dilution; assay type: cell-based
[8] = system: Pseudomonas aeruginosa X13273; experiment: MIC by broth dilution; assay type: cell-based
[9] = system: Acinetobacter baumannii BAA-1605; experiment: MIC by broth dilution; assay type: cell-based; settings: BAA1605
[10] = system: K. pneumoniae NR-15411 (KPC); experiment: MIC by broth dilution; assay type: cell-based; settings: Klebsiella pneumoniae
[11] = system: E. faecium F118 (VRE); experiment: MIC by broth dilution; assay type: cell-based; settings: Enterococcus faecium
[12] = system: Enterobacter aerogenes ATCC 13048; experiment: MIC by broth dilution; assay type: cell-based; settings: Klebsiella aerogenes, ATCC13048
[13] = system: Acinetobacter baumannii ATCC 19606; experiment: MIC by broth dilution; assay type: cell-based; settings: ATCC19606, Table 4, mean of three replicates
[14] = Cytotoxicity against mammalian cells; assay type: cell-based; settings: human, HeLa cells (ATCC CCL-2.2)
Outline: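 HeLa cells (ATCC CCL-2.2) were exposed to the test compound for 72 h. CC50 is the concentration giving a half-maximal decrease in viability, averaged over two replicate assays.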

[15] = system: S. aureus; experiment: Antibacterial activity / killing of S. aureus; assay type: cell-based; settings: Staphylococcus aureus
[16] = system: DNA, cell wall, protein, and lipid synthesis in S. aureus NCTC 8325; experiment: Macromolecular synthesis assays, all pathways; assay type: cell-based, Staphylococcus aureus
[17] = system: S. aureus (VISA) NRS22; experiment: MIC by broth dilution; assay type: cell-based, Staphylococcus aureus; settings: Table S2; unit not given
[18] = system: Staphylococcus aureus (USA300) MRSA; experiment: MIC by broth dilution; assay type: cell-based; settings: Table S2; unit not given
[19] = system: Staphylococcus aureus (VISA) ATCC 700699; experiment: MIC by broth dilution; assay type: cell-based; settings: Table S2; unit not given
[20] = read-out: Lipid II binding (Kd), Table 4, averages of three replicate assays

| SMILES | MIC [1] [µg/mL] | MIC [2] [µg/mL] | MIC [3] [µg/mL] | MIC [4] [µg/mL] | MIC [5] [µg/mL] | Kd [6, 20] [µM] | MIC [7] [µg/mL] | MIC [8] [µg/mL] | MIC [9] [µg/mL] | MIC [10] [µg/mL] | MIC [11] [µg/mL] | MIC [12] [µg/mL] | MIC [13] [µg/mL] | CC50 at 72 h [14] [µg/mL] | other results |
| --- | --- | --- | --- | --- | --- | --- | --- | --- | --- | --- | --- | --- | --- | --- | --- |
| CN1/C(=C/C=C/c2cc(-c3ccccc3)cc(-c3ccccc3)[n+]2C)C(C)(C)c2ccccc21.F[B-](F)(F)F [SF-5-219, 1-Methyl-2,4-diphenyl-6-((1E,3E)-3-(1,3,3-trimethylindolin-2-ylidene)prop-1-en-1-yl)pyridin-1-ium tetrafluoroborate] | ≥ 32 | 1 | 1 | ≥ 32 | 32 | 7.4 ± 3.08 | 0.5 | ≥ 32 | 8 | 32 | 5 | 32 | 8 | 0.25 |  |
| CC(C)C[n+]1c(/C=C/C=C2/N(C)c3ccccc3C2(C)C)cc(-c2ccccc2)cc1-c1ccccc1.F[B-](F)(F)F [SF-5-331, 1-Isobutyl-2,4-diphenyl-6-((1E,3E)-3-(1,3,3-trimethylindolin-2-ylidene)prop-1-en-1-yl)pyridin-1-ium tetrafluoroborate] | 32 | 1 | 1 | 32 | 16 | 0.34 ± 0.24 | 0.5 | 8 | 8 | 32 | 2 | 32 | 8 | 0.26 | MIC [15]: 1 µg/mL; inhibition of macromolecular synthesis pathways [16]: inhibited all pathways at low concentrations |
| Cc1cc(-c2ccccc2)cc(-c2ccccc2)[n+]1C [Z56760026, 1,2-Dimethyl-4,6-diphenylpyridin-1-ium] |  |  |  |  |  |  |  |  |  |  |  |  |  |  | Kd ([6]; read-out: Lipid II binding Kd): 37 µM |
| CN[C@H](CC(C)C)C(=O)N[C@H]1C(=O)N[C@@H](CC(N)=O)C(=O)N[C@H]2C(=O)N[C@H]3C(=O)N[C@H](C(=O)N[C@H](C(=O)O)c4cc(O)cc(O)c4-c4cc3ccc4O)[C@H](O)c3ccc(c(Cl)c3)Oc3cc2cc(c3O[C@@H]2O[C@H](CO)[C@@H](O)[C@H](O)[C@H]2O[C@H]2C[C@](C)(N)[C@H](O)[C@H](C)O2)Oc2ccc(cc2Cl)[C@H]1O [Vancomycin] |  |  |  |  |  |  |  |  |  |  |  |  |  |  | Antibacterial activity (MIC) [17]: 8; Antibacterial activity (MIC) [18]: ≤ 0.5; Antibacterial activity (MIC) [19]: 8 |
| CC(C)[n+]1c(/C=C/C=C2/N(C)c3ccccc3C2(C)C)cc(-c2ccccc2)cc1-c1ccccc1.F[B-](F)(F)F [SF-5-330, 1-Isopropyl-2,4-diphenyl-6-((1E,3E)-3-(1,3,3-trimethylindolin-2-ylidene)prop-1-en-1-yl)pyridin-1-ium tetrafluoroborate] | 8 | 1 | 1 | 16 | 10 | 0.54 ± 0.16 | 0.5 | 4 | 8 | 25.4 | 5 | 8 | 8 | 0.33 | MIC [15]: 1 µg/mL; inhibition of macromolecular synthesis pathways [16]: inhibited all pathways at low concentrations |
| CCOc1ccc(-c2cc(C=CC=C3N(C)c4ccccc4C3(C)C)o[c+](-c3ccc(OCC)cc3)c2)cc1 [BAS00127537, 2,4-Bis-(4-ethoxy-phenyl)-6-[3-(1,3,3-trimethyl-1,3-dihydro-indol-2-ylidene)-propenyl]-pyranylium] |  |  |  |  |  |  |  |  |  |  |  |  |  |  | reduction in Lipid II-binding affinity compared to BAS00127538 ([6]; from Table 1): ~ 15 fold |
| CN(C)CC[n+]1c(/C=C/C=C2/N(C)c3ccccc3C2(C)C)cc(-c2ccccc2)cc1-c1ccccc1.F[B-](F)(F)F [SF-5-334, 1-(2-(Dimethylamino)ethyl)-2,4-diphenyl-6-((1E,3E)-3-(1,3,3-trimethylindolin-2-ylidene)prop-1-en-1-yl) pyridin-1-ium tetrafluoroborate] | ≥ 32 | 16 | 16 | ≥ 32 | ≥ 32 | 1.9 ± 0.86 | 8 | ≥ 32 | 32 | ≥ 32 | 32 | ≥ 32 | 32 | 2.25 |  |
| CN1/C(=C/C=C/c2cc(-c3ccccc3)cc(-c3ccccc3)[n+]2CCO)C(C)(C)c2ccccc21.F[B-](F)(F)F [SF-5-332, 1-(2-Hydroxyethyl)-2,4-diphenyl-6-((1E,3E)-3-(1,3,3-trimethylindolin-2-ylidene)prop-1-en-1-yl)pyridin-1-ium tetrafluoroborate] | ≥ 32 | 1 | 1 | ≥ 32 | ≥ 32 | 4.4 ± 3.02 | 1 | ≥ 32 | 20.2 | ≥ 32 | 8 | ≥ 32 | 20.2 | 0.8 |  |
